Compound activity from PubChem.
TAAR1 agonist = agonists of human TAAR1; 0.99% of 360,000 active; activation, % at 3 µM; CHO RD-HGA16 TAAR1, Fluo-8 calcium fluorescence; vehicle wells 0%, saturating PEA agonist 100%; Q96RJ0;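 active = activation above the mean activation of all test compounds in the run plus 3 SD, cut at about 38% in these data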
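Benchmarks: low control DMSO, high control PEA (EC100); System: CHO RD-HGA16 cells carrying human TAAR1 plus Gα16; Detection: Fluo-8 fluorescence, 5 s baseline then 140 s kinetic read; Schedule: 17-24 h plating, Fluo-8 75 min 37 °C, 30 min RT; Read-out basis: % activation from peak over basal fluorescence ratio, DMSO-to-PEA scaled.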
TAAR1 antag = human TAAR1 antagonism; 1.5% of 360,000 active; CHO RD-HGA16 TAAR1, Fluo-8 calcium fluorescence, antagonist; AID 624466; Q96RJ0; inhibition, % at 3 µM;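 active = inhibition above a per-plate cutoff, the mean inhibition of test compounds on that plate plus 3 SD, cut at about 49% in these data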;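 also: 0% = DMSO plus EC80 beta-PEA response and 100% = DMSO alone without agonist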
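Test system: CHO RD-HGA16 cells bearing hTAAR1 | Reagent: β-PEA, EC80 | Compound dosing: 3 µM, single point | Schedule: Dye loading 75 min at 37 °C, then 30 min room temperature | Signal: Calcium fluorescence with Fluo-8 | Evaluation: Percent inhibition of PEA-evoked calcium signal, max/basal emission ratio | Control set: DMSO-only wells and EC80 β-PEA-stimulated wells | Repeats: Singlicate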
OXTR potentiator = potentiators of human oxytocin receptor; P30559; CHO-OTR cells, Fluo-8 calcium fluorescence, potentiator mode; 0% = oxytocin EC15, 100% = EC100; activation, % at 3 µM; 0.061% of 320,000 active; AID 2445;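 active = activation above that plate's cutoff, the mean activation of tested compounds plus 3 SD, cut at about 6.6% in these data, passing the limit was not always enough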;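 also: 100% uses oxytocin at 75 nM as the full agonist control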
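Assay system: CHO cell line stably expressing human OTR. Reagent: EC15 oxytocin agonist. Dosing: single dose, 3.0 µM nominal final compound concentration. Timing: compound 6 min at room temperature before oxytocin, 100 s read. Signal: kinetic Fluo-8 calcium fluorescence. Controls: oxytocin EC15 low and EC100 high.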
OXTR ag = human OXTR agonism; AID 2435; 0.32% of 320,000 active; CHO-OTR cells, Fluo-8 calcium fluorescence; normalized: DMSO 0%, oxytocin 100%; activation, % at 3 µM; P30559;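 active = activation above the mean of all tested compounds plus 3 SD, cutoff set per screening run, cut at about 20% in these data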;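 also: peak over basal fluorescence ratio from a 100 s FLIPR kinetic read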
V1aR counter = activates human V1a receptor in oxytocin agonist counter-screen. P37288. CHO-V1R cells, Fluo-8 calcium fluorescence, agonist mode; 0% DMSO, 100% 3 nM vasopressin. activation, % at 3 µM. 0.25% of 320,000 active. AID 2797;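 active = activation above the mean activation of all tested compounds plus 3 SD, per screening run, cut at about 20% in these data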;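 also: signal is peak over basal fluorescence ratio across a 100 second FLIPR read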
Target sequence (P37288 whole entry, looked up): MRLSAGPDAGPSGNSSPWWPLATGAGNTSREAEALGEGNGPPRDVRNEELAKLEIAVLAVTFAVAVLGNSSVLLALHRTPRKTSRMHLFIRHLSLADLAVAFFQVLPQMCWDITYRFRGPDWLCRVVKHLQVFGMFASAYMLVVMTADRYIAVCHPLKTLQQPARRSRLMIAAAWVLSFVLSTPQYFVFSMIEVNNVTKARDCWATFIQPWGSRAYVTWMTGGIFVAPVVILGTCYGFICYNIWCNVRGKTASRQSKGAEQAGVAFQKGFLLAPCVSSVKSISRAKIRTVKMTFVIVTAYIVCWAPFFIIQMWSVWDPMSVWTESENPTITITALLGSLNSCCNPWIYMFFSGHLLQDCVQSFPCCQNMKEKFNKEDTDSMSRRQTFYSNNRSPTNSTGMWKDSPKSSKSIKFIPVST
TAAR1 ag confirm = confirmation of human TAAR1 agonists; shares compounds with TAAR1 agonist; CHO RD-HGA16 TAAR1, Fluo-8 calcium fluorescence; scaled: DMSO 0%, maximal phenethylamine 100%; activation, % at 3 µM; 82% of 2,400 active; AID 651783;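 active = activation above a cutoff set at the run's mean compound activation plus 3 SD, cut at about 39% in these data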
Ga16 nonsel ag = nonselective agonism, TAAR1 counter-screen; shares compounds with TAAR1 agonist; CHO-Ga16 parental, Fluo-8 calcium fluorescence; normalized to maximal ATP response, DMSO zero; activation, % at 3 µM; 50% of 2,400 active; AID 651787;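 active = activation above the run cutoff, the mean activation over all tested wells plus 3 SD, cut at about 12% in these data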;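 also: 0% = DMSO wells and 100% = maximal ATP response on the peak over basal ratio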
TAAR1 desensitize = TAAR1 response desensitization, agonist counter-screen. 46% of 2,400 active. shares compounds with TAAR1 agonist. inhibition, % at 3 µM. CHO RD-HGA16 hTAAR1, Fluo-8 calcium, beta-PEA response inhibition;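 active = inhibition above the run cutoff, the mean inhibition of all test compounds plus 3 SD, cut at about 49% in these data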;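 also: beta-PEA stimulus applied at its EC80; loss of beta-PEA calcium signal after compound pretreatment read as receptor desensitization; 0% = DMSO with beta-PEA at EC80 and 100% = DMSO alone without agonist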
Ga16 antag count = nonselective Ga16 antagonist in TAAR1 agonist counter-screen | shares compounds with TAAR1 agonist | 39% of 2,400 active | AID 651952 | CHO-Ga16 ATP-induced calcium, Fluo-8 fluorescence | inhibition, % at 3 µM;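 active = inhibition above the plate's mean compound inhibition plus 3 SD, computed per plate, cut at about 22% in these data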;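 also: 0% = EC80 ATP with DMSO and 100% = DMSO wells without ATP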
An asterisk follows results filed as active; . = no result given. This is a sample that favours compounds with a hit; in the whole collection about 2.3% have one here.

SMILES	TAAR1 agonist	TAAR1 antag	OXTR potentiator	OXTR ag	V1aR counter	TAAR1 ag confirm	Ga16 nonsel ag	TAAR1 desensitize	Ga16 antag count
O=C(NNC(=S)NC(=O)c1cccc([N+](=O)[O-])c1)c1ccc(Br)cc1	99*	14	-9	9	2	107*	81*	77*	44*
Cc1oc(-c2ccccc2)nc1CS(=O)CC(=O)N1CCc2ccccc2C1 (centres undefined)	56*	-15	3	-2	-1	91*	0	44	2
COc1ccccc1CCNC(=O)C(=O)NCC1OCCCN1S(=O)(=O)c1ccc(F)cc1C (centres undefined)	58*	4	-3	1	3	64*	4	20	12
Cn1c(SCc2ccc(F)cc2Cl)nc2ccccc2c1=O	1	-8	-7	1	2	.	.	.	.
CCOc1ccc(NC(=O)N2CCC(c3ccc(C)cc3)C2)cc1 (centres undefined)	51*	38	-4	-1	2	7	4	11	10
NC(=Nc1ccccc1)Nc1ccccc1	87*	79*	-25	11	10	118*	83*	94*	67*
CCOC(=O)CC(NC(=O)Cn1nnc(-c2ccccc2F)n1)c1ccc(OC)cc1 (centres undefined)	5	4	-13	9	9	.	.	.	.
Cc1cc(NC(=O)CN2C(=O)NC(C)(c3ccc(OC(F)F)cc3)C2=O)no1 (centres undefined)	83*	40	-24	14	14	-4	-2	-8	-1
CCOC(=O)Cc1nnc(NC(=O)CSc2ccc(C)cc2)s1	69*	8	-5	6	2	58*	27*	7	-2
CCCCC[C@H]1CN(C2CCCCC2)C(=O)[C@@H]1CC(=O)NCc1ccccc1	21	18	-3	-2	0	.	.	.	.
O=C(COC(=O)C1=COCCO1)NCc1ccc(Cl)cc1Cl	2	-16	.	.	.	.	.	.	.
CCCC(=O)Nc1ccccc1NC(=O)c1ccc(OCC)c(OCC)c1	0	-2	-10	-1	-1	.	.	.	.
CCCOc1ccc(C(=O)NNC(=S)NC(=O)c2ccccc2[N+](=O)[O-])cc1	79*	26	-4	2	5	28	28*	16	27*
CC1(C)CC(=O)C2=C(C1)Nc1ccccc1NC2c1cccc(F)c1 (centres undefined)	1	4	.	.	.	.	.	.	.
CCCCCOc1ccc(Br)cc1/C(C)=N/NC1=NCCN1	62*	30	-9	4	5	62*	12*	32	16
CCOc1ccc(-c2c(C(=O)N/N=C/c3ccc(C)cc3)nnn2-c2nonc2N)cc1	122*	34	9	16	15	118*	73*	76*	48*
Cc1ccc(S(=O)(=O)NC2=NCN(CCc3ccccc3)CN2)cc1	64*	3	-12	0	0	43*	0	2	8
COC(=O)c1ccc(-c2ccc(CNCC(O)c3ccccc3)o2)cc1 (centres undefined)	39*	2	0	2	1	26	5	14	5
COC(=O)c1cc(=O)nc(NN=C(C)C)s1	0	-3	.	.	.	.	.	.	.
Cc1cccc(NC(=O)c2oc(=O)c3ccccc3c2-c2ccccc2)c1C	0	4	-7	-2	-1	.	.	.	.
CCOC(=O)C1CSCCS(=O)(=O)N1Cc1ccccc1C (centres undefined)	1	-8	.	.	.	.	.	.	.
O=C1CCCN1c1ccc(C(=O)N(Cc2nnc(-c3ccc(Cl)cc3)o2)C2CC2)cc1	1	17	-3	-2	-1	.	.	.	.
COc1ccccc1N(C)S(=O)(=O)c1ccc(C(=O)Nc2ccc3nc(C)sc3c2)cc1	7	43	-11	3	4	.	.	.	.
COc1ccc(C23CC4CC(CC(C4)C2)C3)cc1C(=O)NCCN(C)C	46*	3	-2	9	7	54*	21*	22	13
CC1=CC(O)(c2ccccn2)P(=O)(c2ccccc2)C=C1C (centres undefined)	1	-9	.	.	.	.	.	.	.
SMILES	TAAR1 agonist	TAAR1 antag	OXTR potentiator	OXTR ag	V1aR counter	TAAR1 ag confirm	Ga16 nonsel ag	TAAR1 desensitize	Ga16 antag count
Nc1nc(NCC2CCCO2)nc(NCC2CCCO2)c1[N+](=O)[O-] (centres undefined)	3	14	-3	-1	0	.	.	.	.
COc1cccc(C(=O)Nc2ccc(-c3nc4ccccc4o3)c(O)c2)c1	6	-10	-4	2	3	.	.	.	.
COc1ccccc1N1CN(CCc2ccccc2)CNC1=S	83*	57*	-6	2	0	101*	5	84*	1
Cc1cccc(C)c1NC(=O)C(CCc1ccccc1)N1CCN(CCN(C)C)CC1 (centres undefined)	1	-5	.	.	.	.	.	.	.
Cc1cc(C)nc(OC(C(=O)O)C(OCc2ccccc2)(c2ccccc2)c2ccccc2)n1 (centres undefined)	113*	2	-7	-1	0	136*	58*	9	-7
NC(c1csc(NC(=O)Nc2cccc(Cl)c2)n1)c1ccccc1Cl (centres undefined)	52*	34	.	.	.	66*	27*	64*	47*
CC1(C(=O)Nc2cccc(Oc3ccccc3)c2)CCN1C1Cc2ccccc2C1 (centres undefined)	2	-11	.	.	.	.	.	.	.
CCc1cc(=O)oc2cc(C)c(CN3CCCC(C)C3)c(O)c12 (centres undefined)	51*	7	2	1	0	82*	1	40	0
CC(C)(C)OC(=O)N1CCCC(C(=O)Nc2cccc(C(=O)N3CCCC3)c2)C1 (centres undefined)	12	2	-5	1	0	.	.	.	.
CCOC(=O)c1c(C)[nH]c(C)c1S(=O)(=O)NCCc1sccc1C	54*	24	-4	-1	0	27	1	42	8
CCC(CC)C(=O)Nc1cccc(C(=O)Nc2ccc(OC)cc2[N+](=O)[O-])c1	78*	77*	-7	10	2	45*	6	38	12
O=C1C[C@@H](c2ccc(O)cc2)Oc2cc(O)cc(O)c21	16	-2	-14	5	3	.	.	.	.
Cc1cc(Nc2cc(C(F)(F)F)cc(C(F)(F)F)c2)cc(=O)n1-c1cc(C(F)(F)F)cc(C(F)(F)F)c1	1	-17	.	.	.	.	.	.	.
O=C(Nc1ccc(-c2nnco2)cc1)c1ccccc1	9	15	-17	-1	1	.	.	.	.
COC(C[C@@H]1O[C@@H]1[C@H](O)COCc1ccccc1)OC	2	5	6	0	1	.	.	.	.
CCCC(=NC(C)CC)C1=C(O)CC(c2ccccc2)CC1=O (centres undefined)	58*	-1	-15	-2	-1	86*	56*	2	6
